Consider two substances from article PMC3188443 (Biochemical pharmacology, 2010).

A word on the Kd: it is a measure of binding affinity in units of concentration. A high value points to lower affinity. What is called IC50 is the concentration at which inhibition is half-maximal. The low end stands for higher potency, the high end for lower potency.

Ends that are not written are not given here.

Experiment [1] deals with His-tagged murine Stat3 protein (murine) (UniProt P42227). The experiment is described as follows: SPR.
For experiment [2] the target is unchanged. The experiment can be described thus: fluorescence polarisation. (Fluorescence polarisation rises when a labelled molecule tumbles more slowly, as on binding a larger partner.)
Experiment [3] has as its target T1, Stat3 (Mus musculus, UniProt P42227). The experiment is classed as binding, murine. The settings on record: 150 nM His-Stat3, unlabeled peptide.
Experiment [4] concerns the target T1, Stat3. The experiment can be described thus: Surface Plasmon Resonance analysis of binding to immobilized His-tagged Stat3. Also on record: species or system murine. The conditions noted are these: 0-5 μM peptide as analyte. An outline of the steps:
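His-tagged Stat3 expressed in E. coli BL21(DE3), purified on a Ni-ion Sepharose column, and captured on a HisCap sensor chip by injecting 50 μg/ml protein. Analytes were unphosphorylated or phosphotyrosine gp-130 heptapeptides at 0-5 μM, passed over the chip. Running buffer was 1X PBS, 0.5% DMSO. Association and dissociation rate constants were fitted, and KD was taken as their ratio.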

T1 sequence (P42227 whole entry): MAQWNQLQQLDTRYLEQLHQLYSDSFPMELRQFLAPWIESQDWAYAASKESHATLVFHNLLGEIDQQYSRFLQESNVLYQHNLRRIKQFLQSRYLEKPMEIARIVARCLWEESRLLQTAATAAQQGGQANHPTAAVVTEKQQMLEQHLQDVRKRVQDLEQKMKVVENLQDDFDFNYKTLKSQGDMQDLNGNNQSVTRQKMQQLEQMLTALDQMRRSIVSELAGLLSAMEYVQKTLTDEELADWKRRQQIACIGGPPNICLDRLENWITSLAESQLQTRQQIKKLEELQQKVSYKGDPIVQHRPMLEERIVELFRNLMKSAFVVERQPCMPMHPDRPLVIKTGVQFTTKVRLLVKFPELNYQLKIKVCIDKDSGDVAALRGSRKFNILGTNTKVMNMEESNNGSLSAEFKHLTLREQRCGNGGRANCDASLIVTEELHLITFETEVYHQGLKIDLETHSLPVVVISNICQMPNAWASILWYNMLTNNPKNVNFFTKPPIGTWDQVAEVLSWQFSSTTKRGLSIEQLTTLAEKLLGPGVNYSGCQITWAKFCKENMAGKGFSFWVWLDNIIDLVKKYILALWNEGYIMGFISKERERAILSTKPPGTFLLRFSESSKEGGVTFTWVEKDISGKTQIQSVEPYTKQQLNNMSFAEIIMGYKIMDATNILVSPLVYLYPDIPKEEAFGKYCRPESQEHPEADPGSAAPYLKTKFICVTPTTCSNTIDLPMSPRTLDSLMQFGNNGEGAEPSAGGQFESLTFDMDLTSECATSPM
His-tagged murine Stat3 protein (murine), sequence (P42227 whole entry): as above

For “GpYLPQTV-NH2, high affinity Stat3-binding phosphoTyr peptide derived from the IL-6R subunit gp-130”, the Kd in experiment [1] worked out at 24 nM. Further, the IC50 in experiment [2] was 300 nM.

In the case of GYLPQTV-NH2, in the experiment with Stat3 [3], the “inhibition in the FP assay, in words” value is “no evidence of inhibition”. Also, the “binding to Stat3 (SPR)” value with Stat3 [4] is recorded as “no significant binding”.
